Test results: ChEMBL document CHEMBL1126270, “Synthesis of 3-[(2,3-dihydro-1,1,3-trioxo-1,2-benzisothiazol-2-yl)alkyl] 1,4-dihydropyridine-3,5-dicarboxylate derivatives as calcium channel modulators” (J Med Chem, 1992)

Key:
Rattus norvegicus [1] = organism: Rattus norvegicus; test: Duration of action in spontaneously hypertensive rats.; assay type: functional
Outline: (§1)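 Anesthetized (pentobarbitone 70 mg/kg ip) Okamoto SHR, 290 ± 30 g; carotid pressure, femoral vein dosing. Cumulative increasing iv bolus doses of 1, 3, 6, 10, 20, 30 µg/kg in PEG-400 (0.1 mL/kg), each recorded 15 min; ED25 for lowering SBP and DBP and duration of hypotensive action estimated.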

Oryctolagus cuniculus [2] = organism: Oryctolagus cuniculus; test: Blockade of calcium-evoked contractions evaluated in depolarized rabbit aortic strips; assay type: functional; conditions: Aorta
Outline: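 Male New Zealand rabbit thoracic aorta, helicoidal strips, 2.5 g preload, Krebs–bicarbonate, 37 °C, 95% O2/5% CO2, pH 7.4. After 1 h equilibration, depolarized with 35 mM K+; 1.5 mM Ca2+ added 10 min later, repeated until reproducible. Compound at increasing concentrations from 20 min before and during Ca2+ addition; responses normalized to initial tension; IC50 by Finney method.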

Oryctolagus cuniculus [3] = organism: Oryctolagus cuniculus; test: Recovery of the initial contraction of rabbit aortic strips, blocked at 10e-7 M concentration.; conditions: Aorta
Oryctolagus cuniculus [4] = organism: Oryctolagus cuniculus; test: Relative potency evaluated (relative potency = IC50 of compound / IC50 of nifedipine) in rabbit; assay type: functional
Rattus norvegicus [5] = organism: Rattus norvegicus; test: Compound evaluated for reducing diastolic blood pressure in spontaneously hypertensive rats.; assay type: functional; conditions: Artery; outline: as §1
Oryctolagus cuniculus [6] = organism: Oryctolagus cuniculus; test: Inhibition of electrically stimulated rabbit left atria contraction.; assay type: functional
Outline: (§2)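 Rabbit left atria electrically driven (1 Hz, 10 ms, twice threshold voltage), equilibrated 1–1.5 h. Compounds added cumulatively (10^-10–10^-6 M), diluted from DMSO stocks into Krebs–Henseleit, final DMSO <0.1%. Isometric force recorded; IC50 from contractile force relative to initial control values, with 95% confidence limits.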

Rattus norvegicus [7] = test: Systolic blood pressure after administration of a single oral dose (20 mg/kg) in spontaneously hypertensive rats.; assay type: functional
Outline: (§3)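 Conscious SHR trained 2 weeks, warmed at 31 ± 1 °C for 2 h; tail plethysmography SBP, mean of five readings; only rats above 170 mmHg used. After 24 h fasting, 20 mg/kg by gavage in 20% PEG-400/0.5% methylcellulose (10 mL/kg); SBP change read 1 h post-dose, n = 12.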

Rattus norvegicus [8] = organism: Rattus norvegicus; test: Reducing systolic blood pressure in spontaneously hypertensive rats.; assay type: functional; conditions: Artery; outline: as §3
[9] = target: T1, Voltage-dependent L-type calcium channel subunit alpha-1C (Oryctolagus cuniculus, UniProt P15381); test: Selectivity index was measured as the IC50 needed to depress the heart beat divided by IC50 needed to block [Ca2+] contractions in rabbit aortic strips; assay type: functional, tissue-based, Aorta
Rattus norvegicus [10] = test: Effect (iv, 100 ug/kg) on diastolic blood pressure in anesthetized normotensive rat; assay type: functional, Artery
Outline: (§4)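 Male Wistar rats, 290 ± 30 g, pentobarbitone anesthesia (70 mg/kg ip), tracheal cannulation. Carotid arterial pressure recorded, dosing via femoral vein. Bolus iv of 0.1 mg/kg in PEG-400 (0.1 mL/kg); effects recorded continuously for 15 min; peak rise in mmHg above basal.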

Oryctolagus cuniculus [11] = organism: Oryctolagus cuniculus; test: Compound was evaluated for contraction on Electrically driven Rabbit left atria. at 10e-7 M; assay type: functional
Rattus norvegicus [12] = test: Effect (iv, 100 ug/kg) on systolic blood pressure in anesthetized normotensive rat; assay type: functional, Artery; outline: as §4
Oryctolagus cuniculus [13] = organism: Oryctolagus cuniculus; test: Compound was evaluated for contraction on Electrically driven Rabbit left atria. at 10e-8 M; assay type: functional
Oryctolagus cuniculus [14] = organism: Oryctolagus cuniculus; test: Maximum contractile force in rabbit aorta strips; assay type: functional
Outline: (§5)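 Rabbit aortic strips, after equilibration in Ca2+-free Krebs, switched to buffer with 10 mM K+. Repeated 1.5 mM Ca2+ pulses until reproducible. Increasing compound concentrations each given 10 min before a further 1.5 mM Ca2+ pulse. Maximum contractile force (mg) taken as vasoconstrictor effect; data as mean ± SEM at 10^-6 M.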

Rattus norvegicus [15] = organism: Rattus norvegicus; test: Compound evaluated for reducing diastolic blood pressure normotensive rats.; assay type: functional, Artery
Oryctolagus cuniculus [16] = organism: Oryctolagus cuniculus; test: Compound was evaluated for contraction on Electrically driven Rabbit left atria. at 10e-6 M; assay type: functional
[17] = target: T1, Voltage-dependent L-type calcium channel subunit alpha-1C; test: Blockade of calcium-evoked contractions in depolarized aortic strips; assay type: functional, tissue-based, Aorta
[18] = target: T1, Voltage-dependent L-type calcium channel subunit alpha-1C; conditions: rabbit, Aorta
Oryctolagus cuniculus [19] = organism: Oryctolagus cuniculus; test: Relative potency was evaluated. (relative potency = IC50 of compound / IC50 of nifedipine); assay type: functional
Rattus norvegicus [20] = organism: Rattus norvegicus; test: Compound evaluated for reducing diastolic blood pressure spontaneously hypertensive rats.; assay type: functional; conditions: Artery
Outline: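 Male SHR (Okamoto strain, 290 ± 30 g) under sodium pentobarbitone anaesthesia (70 mg/kg ip) with tracheal cannulation. Arterial pressure recorded from the left carotid artery. Bolus iv via right femoral vein in PEG-400 (0.1 mL/kg), cumulative doses of 1, 3, 6, 10, 20 and 30 μg/kg, each followed for 15 min. ED25 for lowering diastolic pressure estimated.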

Rattus norvegicus [21] = test: Systolic blood pressure after administration of a single oral dose (20 mg/kg); assay type: functional
Outline: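 Conscious SHR trained for 2 weeks; systolic pressure by tail plethysmography after 2 h at 31 ± 1 °C, each reading the mean of five determinations. Only rats with basal >170 mmHg were used. After 24 h fasting, dosed by gavage in 20% PEG-400 in 0.5% aqueous methylcellulose (10 mL/kg). % change from basal at 1 h; mean ± SE, n = 12.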

Oryctolagus cuniculus [22] = organism: Oryctolagus cuniculus; test: Compound was tested in vitro for its effect on maximum contractile force in rabbit aorta strips; assay type: functional; outline: as §5
Rattus norvegicus [23] = organism: Rattus norvegicus; test: Compound evaluated for reducing diastolic blood pressure in normotensive rats.; assay type: functional, Artery
Oryctolagus cuniculus [24] = organism: Oryctolagus cuniculus; test: Inhibition of electrically stimulated rabbit left atria contraction; assay type: functional; outline: as §2

T1 sequence (P15381 whole entry): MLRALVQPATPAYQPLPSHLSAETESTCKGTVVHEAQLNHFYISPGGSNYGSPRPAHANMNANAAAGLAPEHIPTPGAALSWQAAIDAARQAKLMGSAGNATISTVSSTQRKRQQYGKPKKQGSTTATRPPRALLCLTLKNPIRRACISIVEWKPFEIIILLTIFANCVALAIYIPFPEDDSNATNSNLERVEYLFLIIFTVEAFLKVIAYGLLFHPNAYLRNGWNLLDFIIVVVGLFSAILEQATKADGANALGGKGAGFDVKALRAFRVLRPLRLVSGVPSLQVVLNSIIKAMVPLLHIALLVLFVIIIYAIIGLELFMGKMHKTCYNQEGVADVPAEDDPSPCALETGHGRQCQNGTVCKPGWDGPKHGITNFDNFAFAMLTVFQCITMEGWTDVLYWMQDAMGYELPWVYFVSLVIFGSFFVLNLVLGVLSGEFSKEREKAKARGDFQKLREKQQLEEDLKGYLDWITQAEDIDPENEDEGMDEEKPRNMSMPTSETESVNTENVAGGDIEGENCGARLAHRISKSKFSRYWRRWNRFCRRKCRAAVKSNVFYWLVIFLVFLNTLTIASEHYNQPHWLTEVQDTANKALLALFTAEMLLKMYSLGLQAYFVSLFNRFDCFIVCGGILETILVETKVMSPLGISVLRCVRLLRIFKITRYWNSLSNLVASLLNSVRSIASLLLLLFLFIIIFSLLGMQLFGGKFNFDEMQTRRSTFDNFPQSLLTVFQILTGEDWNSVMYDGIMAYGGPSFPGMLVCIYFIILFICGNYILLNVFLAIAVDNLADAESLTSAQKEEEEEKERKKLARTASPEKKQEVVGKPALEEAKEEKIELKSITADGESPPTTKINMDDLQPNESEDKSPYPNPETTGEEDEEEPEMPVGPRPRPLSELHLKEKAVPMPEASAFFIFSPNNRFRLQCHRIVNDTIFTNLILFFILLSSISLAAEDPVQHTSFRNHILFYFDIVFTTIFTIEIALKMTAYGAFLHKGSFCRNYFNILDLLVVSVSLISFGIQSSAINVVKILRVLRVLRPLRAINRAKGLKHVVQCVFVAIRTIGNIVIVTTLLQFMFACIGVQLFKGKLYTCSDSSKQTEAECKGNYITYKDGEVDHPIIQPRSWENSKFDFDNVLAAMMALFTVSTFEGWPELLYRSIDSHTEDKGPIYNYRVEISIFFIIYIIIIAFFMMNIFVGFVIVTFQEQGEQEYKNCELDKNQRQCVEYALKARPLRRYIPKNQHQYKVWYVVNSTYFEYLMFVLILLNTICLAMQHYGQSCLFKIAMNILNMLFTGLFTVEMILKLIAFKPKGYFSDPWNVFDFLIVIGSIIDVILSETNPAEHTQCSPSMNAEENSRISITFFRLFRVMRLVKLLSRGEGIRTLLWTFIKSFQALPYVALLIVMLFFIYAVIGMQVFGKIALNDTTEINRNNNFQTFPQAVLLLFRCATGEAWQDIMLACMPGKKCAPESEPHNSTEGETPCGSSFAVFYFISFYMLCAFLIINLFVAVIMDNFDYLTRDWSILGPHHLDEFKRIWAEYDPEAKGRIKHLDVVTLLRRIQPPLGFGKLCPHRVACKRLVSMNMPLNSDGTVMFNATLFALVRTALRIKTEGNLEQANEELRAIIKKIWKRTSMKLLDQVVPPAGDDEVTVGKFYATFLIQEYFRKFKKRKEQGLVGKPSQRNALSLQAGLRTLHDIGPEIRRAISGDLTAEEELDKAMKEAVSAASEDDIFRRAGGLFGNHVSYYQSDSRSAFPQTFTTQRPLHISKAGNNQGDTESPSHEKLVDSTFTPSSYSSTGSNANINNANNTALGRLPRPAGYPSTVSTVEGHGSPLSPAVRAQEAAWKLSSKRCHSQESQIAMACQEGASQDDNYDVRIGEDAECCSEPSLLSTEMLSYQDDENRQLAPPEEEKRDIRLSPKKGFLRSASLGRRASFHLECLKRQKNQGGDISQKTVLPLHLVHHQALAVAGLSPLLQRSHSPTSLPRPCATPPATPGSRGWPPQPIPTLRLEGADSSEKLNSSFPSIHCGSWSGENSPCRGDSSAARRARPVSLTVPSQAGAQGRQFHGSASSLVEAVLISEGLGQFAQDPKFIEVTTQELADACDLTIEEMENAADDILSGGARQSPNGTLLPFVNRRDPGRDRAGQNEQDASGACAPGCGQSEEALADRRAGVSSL

`CC1=NC(C)=C(C(=O)OCCN2C(=O)c3ccccc3S2(=O)=O)C(c2ccccc2C(F)(F)F)/C1=C(\O)OC(C)C` (stereo unspecified) gave a Duration (Rattus norvegicus [1]) greater than 15 min, an IC50 (Oryctolagus cuniculus [2]) of 1 nM and a Recovery (Oryctolagus cuniculus [3]) of 0.5%. For the same compound, the Relative potency (Oryctolagus cuniculus [4]) was 2.5, the ED25 (Rattus norvegicus [5]) was 0.008 mg/kg and the IC50 (Oryctolagus cuniculus [6]) was 102 nM. For the same compound, the SBP change (Rattus norvegicus [7]) was 37%, the ED25 (Rattus norvegicus [8]) was 0.009 mg/kg and the Selectivity index [9] was 103.
In the case of `COC(=O)C1=C(C)NC(C)=C([N+](=O)[O-])C1c1ccccc1C(F)(F)F` (stereo unspecified), the DBP (Rattus norvegicus [10]) is reported as 53.3, the Contraction (Oryctolagus cuniculus [11]) is reported as 232.2% and the SBP (Rattus norvegicus [12]) is reported as 100. For the same compound, the Contraction (Oryctolagus cuniculus [13]) was 97.8%, the Max contractile force (Oryctolagus cuniculus [14]) was 2570 mg and the DBP change (Rattus norvegicus [15]) was 53.3%. It also gave a Contraction (Oryctolagus cuniculus [16]) of 471.4%.
Work on `CC1=NC(C)=C(C(=O)OCN2C(=O)c3ccccc3S2(=O)=O)C(c2cccc([N+](=O)[O-])c2)/C1=C(\O)OCC1CCCO1` (stereo unspecified) yielded a Recovery (Oryctolagus cuniculus [3]) of 27.2%, an IC50 [17] of 25.1 nM and a T1/2 [18] of 9.6 min. For the same compound, the Relative potency (Oryctolagus cuniculus [19]) was 0.1.
`CC1=NC(C)=C(C(=O)OCN2C(=O)c3ccccc3S2(=O)=O)C(c2ccccc2[N+](=O)[O-])/C1=C(\O)OCC1CCCO1` (stereo unspecified) was tested, and the Recovery (Oryctolagus cuniculus [3]) was 44.5%, the IC50 [17] was 38 nM and the T1/2 [18] was 8.7 min. For the same compound, the IC50 (Oryctolagus cuniculus [6]) was 286 nM and the Relative potency (Oryctolagus cuniculus [19]) was 0.1.
`COC(=O)C1=C(C)NC(C)=C(C(=O)OC)C1c1ccccc1[N+](=O)[O-]` [NIFEDIPINE] was tested, and the Duration (Rattus norvegicus [1]) was 3 min, the Recovery (Oryctolagus cuniculus [3]) was 71.6% and the ED25 (Rattus norvegicus [20]) was 0.031 mg/kg. It also gave an SBP change (Rattus norvegicus [21]) of 35%, an IC50 (Oryctolagus cuniculus [6]) of 113 nM and an ED25 (Rattus norvegicus [8]) of 0.033 mg/kg.
Compound `CC1=NC(C)=C(C(=O)OCCN2C(=O)c3ccccc3S2(=O)=O)C(c2cccc([N+](=O)[O-])c2)/C1=C(\O)OCC1CCCCO1` (stereo unspecified) has a DBP (Rattus norvegicus [10]) of 40, a Contraction (Oryctolagus cuniculus [11]) of 129.6% and an IC50 (Oryctolagus cuniculus [2]) greater than 1000 nM. For the same compound, the SBP (Rattus norvegicus [12]) was 58.1, the Contraction (Oryctolagus cuniculus [13]) was 114% and the Max contractile force (Oryctolagus cuniculus [14]) was 1940 mg. For the same compound, the Contraction (Oryctolagus cuniculus [16]) was 141.2%, the Max contractile activity (Oryctolagus cuniculus [22]) was 1940 mg and the DBP change (Rattus norvegicus [23]) was 40%.
With `CC1=NC(C)=C(C(=O)OCCN2C(=O)c3ccccc3S2(=O)=O)C(c2cccc([N+](=O)[O-])c2)/C1=C(\O)OC(C)(C)C` (stereo unspecified) the IC50 (Oryctolagus cuniculus [2]) was 1.6 nM, the Recovery (Oryctolagus cuniculus [3]) was 0% and the Relative potency (Oryctolagus cuniculus [4]) was 1.8. The SBP change (Rattus norvegicus [7]) was 25%, the IC50 (Oryctolagus cuniculus [24]) was 115 nM and the Selectivity index [9] was 72.
